Source: PMC4711262 (Journal of thrombosis and haemostasis : JTH, 2011)
Blank lines part the entries; values can stand above or below the compound they belong to. Residues, ends and D or L forms follow the SMILES beside them. *: point of attachment. AMC = Cc1cc(=O)oc2cc(N*)ccc12; Cbz = O=C(OCc1ccccc1)*

Key:
POP [1] = molecular target: T1, POP (Homo sapiens, UniProt P48147); details: cited from earlier work
T1 sequence (P48147 1-710): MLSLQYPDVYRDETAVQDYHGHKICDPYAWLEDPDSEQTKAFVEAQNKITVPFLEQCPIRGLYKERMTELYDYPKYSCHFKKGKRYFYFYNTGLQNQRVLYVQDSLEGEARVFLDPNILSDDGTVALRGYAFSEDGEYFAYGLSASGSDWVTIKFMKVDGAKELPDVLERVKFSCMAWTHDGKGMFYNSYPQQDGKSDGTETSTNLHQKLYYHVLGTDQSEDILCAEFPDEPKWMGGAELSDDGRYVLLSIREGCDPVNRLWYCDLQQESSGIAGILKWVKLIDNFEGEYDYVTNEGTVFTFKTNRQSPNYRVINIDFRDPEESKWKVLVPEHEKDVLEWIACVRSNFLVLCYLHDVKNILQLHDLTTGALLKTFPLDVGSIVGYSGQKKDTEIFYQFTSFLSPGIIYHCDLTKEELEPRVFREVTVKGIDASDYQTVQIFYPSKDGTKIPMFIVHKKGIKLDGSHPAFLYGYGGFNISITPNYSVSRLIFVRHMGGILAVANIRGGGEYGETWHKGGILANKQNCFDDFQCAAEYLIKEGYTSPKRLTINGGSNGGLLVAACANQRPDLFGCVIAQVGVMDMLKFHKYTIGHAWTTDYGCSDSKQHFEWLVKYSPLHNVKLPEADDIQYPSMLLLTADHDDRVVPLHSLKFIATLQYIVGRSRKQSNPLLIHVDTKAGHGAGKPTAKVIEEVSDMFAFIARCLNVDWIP

DPPIV [2] = molecular target: T2, DPPIV (Homo sapiens, UniProt P27487); assay: Enzyme assay with fluorogenic substrate, DPPIV; format: biochemical
T2 sequence (P27487 whole entry, species assumed): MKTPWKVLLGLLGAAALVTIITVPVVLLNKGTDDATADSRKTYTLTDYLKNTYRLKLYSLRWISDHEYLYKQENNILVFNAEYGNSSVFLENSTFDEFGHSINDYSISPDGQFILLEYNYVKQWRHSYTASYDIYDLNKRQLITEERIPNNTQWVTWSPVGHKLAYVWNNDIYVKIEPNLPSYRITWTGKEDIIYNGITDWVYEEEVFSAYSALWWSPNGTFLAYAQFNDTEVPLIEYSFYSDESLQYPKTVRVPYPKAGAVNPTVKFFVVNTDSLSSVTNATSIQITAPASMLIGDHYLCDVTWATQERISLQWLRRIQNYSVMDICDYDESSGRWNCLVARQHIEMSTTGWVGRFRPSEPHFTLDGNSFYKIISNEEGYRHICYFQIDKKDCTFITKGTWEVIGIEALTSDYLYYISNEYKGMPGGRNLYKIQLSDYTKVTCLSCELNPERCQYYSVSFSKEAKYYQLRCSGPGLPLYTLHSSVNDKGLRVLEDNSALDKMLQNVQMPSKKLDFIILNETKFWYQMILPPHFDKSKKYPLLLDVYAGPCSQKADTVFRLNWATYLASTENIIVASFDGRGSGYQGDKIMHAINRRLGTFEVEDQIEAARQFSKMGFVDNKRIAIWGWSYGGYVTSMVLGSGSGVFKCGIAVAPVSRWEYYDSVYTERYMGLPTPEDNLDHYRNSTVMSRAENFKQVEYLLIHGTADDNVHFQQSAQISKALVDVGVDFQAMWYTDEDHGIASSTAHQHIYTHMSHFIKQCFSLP

[3] = pH 7.8; cited from earlier work
DPPIV [4] = molecular target: T2, DPPIV; details: cited from earlier work
APCE/FAP = molecular target: T3, APCE/FAP (Homo sapiens, UniProt Q12884); assay: Enzyme assay with fluorogenic substrate, APCE/FAP; format: biochemical; details: 10 μM inhibitor
T3 sequence (Q12884 24-760 limits assumed): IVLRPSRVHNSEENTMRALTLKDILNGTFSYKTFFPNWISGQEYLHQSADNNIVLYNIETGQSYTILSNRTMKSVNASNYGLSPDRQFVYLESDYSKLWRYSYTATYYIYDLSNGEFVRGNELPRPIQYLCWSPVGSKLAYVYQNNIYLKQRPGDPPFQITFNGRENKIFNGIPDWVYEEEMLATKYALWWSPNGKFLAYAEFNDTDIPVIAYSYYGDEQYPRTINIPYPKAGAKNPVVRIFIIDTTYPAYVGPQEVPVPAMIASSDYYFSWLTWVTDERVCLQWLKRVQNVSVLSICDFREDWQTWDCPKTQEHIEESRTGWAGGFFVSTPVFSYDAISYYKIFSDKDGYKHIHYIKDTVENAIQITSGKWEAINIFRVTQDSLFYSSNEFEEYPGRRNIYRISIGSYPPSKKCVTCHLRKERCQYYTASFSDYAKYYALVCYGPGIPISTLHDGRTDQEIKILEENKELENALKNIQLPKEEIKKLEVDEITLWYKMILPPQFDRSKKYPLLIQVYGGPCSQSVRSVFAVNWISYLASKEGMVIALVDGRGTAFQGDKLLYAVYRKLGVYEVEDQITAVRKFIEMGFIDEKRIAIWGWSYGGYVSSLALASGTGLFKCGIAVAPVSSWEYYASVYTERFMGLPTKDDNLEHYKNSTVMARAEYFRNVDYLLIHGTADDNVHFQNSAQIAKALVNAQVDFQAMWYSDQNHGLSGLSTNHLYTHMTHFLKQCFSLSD

POP [5] = molecular target: T1, POP; assay: Enzyme assay with fluorogenic substrate, POP; format: biochemical; details: 100 nM inhibitor; in buffer
APCE and POP = format: biochemical, human; details: non-POP-supplemented plasma; 10 μM inhibitor; 100 μM substrate
How it was run: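 Pooled plasma from four donors, with or without 0.05 μg added POP, was assayed with 10 μM inhibitor or no inhibitor. Cleavage was compared with uninhibited plasma. Values are mean ± SD of three experiments.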

Compound: Cc1cc(=O)oc2cc(NC(=O)[C@@H]3CCCN3C(=O)CN)ccc12 [GP-AMC] (H-Gly-Pro-{AMC})
cleavage by POP (POP [1]): not cleaved

DPPIV selectivity (DPPIV [2]; Ki(app) (DPPIV)/Ki(app) (APCE/FAP)): 19
Compound: CC(=O)N[C@@H](CCCNC(=N)N)C(=O)NCC(=O)NCC(=O)N1CCC[C@H]1B(O)O [Inhibitor no. 2, Ac-Arg-Gly-Gly-L-boroPro]

Compound: CC(C)[C@H](N)C(=O)N1CCC[C@H]1B(O)O [Val-boroPro]
stability of inhibitory activity in aqueous media [3]: rapidly loses inhibitory activity

Compound: Cc1cc(=O)oc2cc(NC(=O)[C@@H]3CCCN3C(=O)CNC(=O)OCc3ccccc3)ccc12 [Z-GP-AMC, benzyloxycarbonyl (Z)-GP-AMC] (Cbz-Gly-Pro-{AMC})
cleavage by DPPIV (DPPIV [4]): not cleaved

inhibitory activity towards APCE/FAP (APCE/FAP): no inhibitory activity | inhibitory activity towards DPPIV (DPPIV [2]; 10 μM inhibitor): no inhibitory activity | inhibition of POP (POP [5]): total inhibition
Compound: acetyl-KLR-L-boroPro
inhibition of MEPLGRQLTSGP-AMC cleavage in plasma (APCE and POP): not inhibited
